Experimental data taken from ChEMBL document CHEMBL1143592, “N-terminal sugar conjugation and C-terminal Thr-for-Thr(ol) exchange in radioiodinated Tyr3-octreotide: effect on cellular ligand trafficking in vitro and tumor accumulation in vivo” (J Med Chem, 2005).
Blank lines part the entries; values can stand above or below the compound they belong to.

How the values were obtained:
[1] = molecular target: Somatostatin receptor type 2 (Rattus norvegicus) (UniProt P30680); assay: In vivo tumor accumulation was determined in nude mice bearing rat pancreatic AR42J tumor cell expressed with somatostatin receptor type 2;60 min p.i.; (n=3-5); type: functional, organism-based; settings: AR-42J
Sequence of Somatostatin receptor type 2 (Rattus norvegicus) (P30680 whole entry): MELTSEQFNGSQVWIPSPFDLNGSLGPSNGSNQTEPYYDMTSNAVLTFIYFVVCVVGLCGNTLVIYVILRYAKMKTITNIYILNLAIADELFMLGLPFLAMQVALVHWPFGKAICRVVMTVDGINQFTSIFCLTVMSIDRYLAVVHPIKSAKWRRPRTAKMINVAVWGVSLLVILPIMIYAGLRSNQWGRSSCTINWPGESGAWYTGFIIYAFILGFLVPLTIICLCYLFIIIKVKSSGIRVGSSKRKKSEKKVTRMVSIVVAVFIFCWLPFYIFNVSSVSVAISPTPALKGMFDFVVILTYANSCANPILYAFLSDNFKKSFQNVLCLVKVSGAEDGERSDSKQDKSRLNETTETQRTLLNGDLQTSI
Method in brief: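 Female Swiss nu/nu mice, 6–8 weeks, were inoculated s.c. in the flank with (2.5–5) × 10⁶ AR42J cells in serum-free RPMI 1640 and used after 10 days (tumors 150–500 mg). About 370 kBq of radioiodinated peptide in 100 µL PBS pH 7.4 was given i.v. into the tail vein. Tumor was excised 60 min p.i. and gamma-counted; results are % ID/g.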

[2] = molecular target: Somatostatin receptor type 1 (Homo sapiens, UniProt P30872); assay: In vitro inhibition of [125I][Leu8,D-Trp22,Tyr25] somatostatin 28 binding to human somatostatin receptor type 1 expressed in CHO-K1 cells; (n=3); type: cell-based
Sequence of Somatostatin receptor type 1 (P30872 whole entry): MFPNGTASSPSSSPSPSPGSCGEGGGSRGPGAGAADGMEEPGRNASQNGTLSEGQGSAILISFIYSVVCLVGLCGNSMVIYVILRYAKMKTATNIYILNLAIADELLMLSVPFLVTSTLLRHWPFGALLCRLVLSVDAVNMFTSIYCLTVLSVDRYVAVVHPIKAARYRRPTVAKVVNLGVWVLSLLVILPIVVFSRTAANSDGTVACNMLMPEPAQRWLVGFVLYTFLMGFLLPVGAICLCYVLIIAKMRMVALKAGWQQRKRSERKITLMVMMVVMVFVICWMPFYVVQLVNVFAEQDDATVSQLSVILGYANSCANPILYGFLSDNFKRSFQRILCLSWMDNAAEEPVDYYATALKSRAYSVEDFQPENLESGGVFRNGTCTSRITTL

[3] = molecular target: Somatostatin receptor type 4 (Homo sapiens, UniProt P31391); assay: In vitro inhibition of [125I][Leu8,D-Trp22,Tyr25] somatostatin 28 binding to human somatostatin receptor type 4 expressed in CCL39 cells; (n=3); type: cell-based
Sequence of Somatostatin receptor type 4 (P31391 whole entry): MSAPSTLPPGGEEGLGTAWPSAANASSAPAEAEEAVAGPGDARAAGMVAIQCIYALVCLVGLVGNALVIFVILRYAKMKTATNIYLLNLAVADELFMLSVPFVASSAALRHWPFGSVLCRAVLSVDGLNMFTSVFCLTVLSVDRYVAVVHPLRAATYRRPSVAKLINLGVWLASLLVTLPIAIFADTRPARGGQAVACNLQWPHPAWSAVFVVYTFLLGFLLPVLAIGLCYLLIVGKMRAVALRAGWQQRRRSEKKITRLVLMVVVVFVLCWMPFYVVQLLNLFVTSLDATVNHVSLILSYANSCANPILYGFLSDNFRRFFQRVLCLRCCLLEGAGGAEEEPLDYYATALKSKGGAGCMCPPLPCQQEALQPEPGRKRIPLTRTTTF
Method in brief: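 Membrane pellets from CCL39 cells stably expressing hsst4 were sectioned onto slides for receptor autoradiography. Full displacement of the universal somatostatin radioligand used unlabeled peptide at 0.1–1000 nM, with somatostatin 28 run in parallel at the same concentrations. Values are mean ± SD.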

[4] = molecular target: Somatostatin receptor type 5 (Homo sapiens, UniProt P35346); assay: In vitro inhibition of [125I][Leu8,D-Trp22,Tyr25] somatostatin 28 binding to human somatostatin receptor type 5 expressed in CHO-K1 cells; (n=3); type: cell-based
Sequence of Somatostatin receptor type 5 (P35346 whole entry): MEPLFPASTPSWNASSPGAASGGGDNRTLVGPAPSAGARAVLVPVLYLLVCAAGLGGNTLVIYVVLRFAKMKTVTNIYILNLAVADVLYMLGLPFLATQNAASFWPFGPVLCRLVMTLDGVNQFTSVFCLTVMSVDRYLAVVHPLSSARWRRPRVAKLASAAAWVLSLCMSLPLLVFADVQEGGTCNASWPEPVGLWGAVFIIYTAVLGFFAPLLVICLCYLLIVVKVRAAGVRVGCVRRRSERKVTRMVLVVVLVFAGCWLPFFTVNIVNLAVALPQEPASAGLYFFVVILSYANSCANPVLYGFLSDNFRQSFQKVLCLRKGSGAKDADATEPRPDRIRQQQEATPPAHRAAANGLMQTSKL

[5] = molecular target: Somatostatin receptor type 3 (Homo sapiens, UniProt P32745); assay: In vitro inhibition of [125I][Leu8,D-Trp22,Tyr25] somatostatin 28 binding to human somatostatin receptor type 3 expressed in CCL39 cells; (n=3); type: cell-based
Sequence of Somatostatin receptor type 3 (P32745 whole entry): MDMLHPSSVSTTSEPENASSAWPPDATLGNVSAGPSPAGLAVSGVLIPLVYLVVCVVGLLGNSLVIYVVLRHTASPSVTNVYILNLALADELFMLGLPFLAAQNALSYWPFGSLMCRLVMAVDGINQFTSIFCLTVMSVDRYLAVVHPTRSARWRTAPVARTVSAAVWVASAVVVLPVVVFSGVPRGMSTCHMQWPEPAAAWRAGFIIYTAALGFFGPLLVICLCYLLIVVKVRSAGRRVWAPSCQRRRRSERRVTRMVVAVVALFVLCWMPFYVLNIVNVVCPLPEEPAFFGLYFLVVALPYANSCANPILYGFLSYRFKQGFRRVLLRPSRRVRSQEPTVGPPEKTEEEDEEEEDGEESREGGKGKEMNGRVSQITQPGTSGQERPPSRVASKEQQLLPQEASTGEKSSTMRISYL

[6] = tested as the 123I-labelled form

ID/g [1, 6]: 4.9%
Compound: C[C@@H](O)[C@H](CO)NC(=O)[C@@H]1CSSC[C@H](NC(=O)[C@H](Cc2ccccc2)NC[C@]2(O)OC[C@H](O)[C@@H](O[C@@H]3O[C@@H](CO)[C@@H](O[C@@H]4O[C@@H](CO)[C@@H](O)[C@H](O)[C@@H]4O)[C@H](O)[C@@H]3O)[C@@H]2O)C(=O)N[C@@H](Cc2ccc(O)c(I)c2)C(=O)N[C@H](Cc2c[nH]c3ccccc23)C(=O)N[C@@H](CCCCN)C(=O)N[C@@H]([C@@H](C)O)C(=O)N1

IC50 ([2]; cho-k1): > 1000 nM
IC50 [4]: 413 nM
IC50 ([5]; ccl39): 491 nM
IC50 [3]: 482 nM
Compound: C[C@@H](O)[C@H](NC(=O)[C@@H]1CSSC[C@H](NC(=O)[C@@H](Cc2ccccc2)NC(=O)CCS[C@@H]2O[C@@H](CO)[C@H](O)[C@H](O)[C@@H]2O)C(=O)N[C@@H](Cc2ccc(O)c(I)c2)C(=O)N[C@H](Cc2c[nH]c3ccccc23)C(=O)N[C@@H](CCCCN)C(=O)N[C@@H]([C@@H](C)O)C(=O)N1)C(=O)O

ID/g [1, 6]: 11.2%
Compound: C[C@@H](O)[C@H](NC(=O)[C@@H]1CSSC[C@H](NC(=O)[C@H](Cc2ccccc2)NC[C@]2(O)OC[C@H](O)[C@@H](O[C@@H]3O[C@@H](CO)[C@@H](O)[C@H](O)[C@@H]3O)[C@@H]2O)C(=O)N[C@@H](Cc2ccc(O)c(I)c2)C(=O)N[C@H](Cc2c[nH]c3ccccc23)C(=O)N[C@@H](CCCCN)C(=O)N[C@@H]([C@@H](C)O)C(=O)N1)C(=O)O

IC50 ([2]; cho-k1): > 1000 nM
IC50 [4]: 310 nM
IC50 ([5]; ccl39): 398 nM
IC50 [3]: 356 nM
Compound: C[C@@H](O)[C@H](NC(=O)[C@@H]1CSSC[C@H](NC(=O)[C@@H](Cc2ccccc2)NC(=O)CCS[C@@H]2O[C@@H](CO)[C@@H](O)[C@H](O)[C@@H]2O)C(=O)N[C@@H](Cc2ccc(O)c(I)c2)C(=O)N[C@H](Cc2c[nH]c3ccccc23)C(=O)N[C@@H](CCCCN)C(=O)N[C@@H]([C@@H](C)O)C(=O)N1)C(=O)O

ID/g [1, 6]: 5.2%
Compound: C[C@@H](O)[C@H](CO)NC(=O)[C@@H]1CSSC[C@H](NC(=O)[C@H](Cc2ccccc2)NC[C@]2(O)OC[C@H](O)[C@@H](O[C@@H]3O[C@@H](CO)[C@@H](O)[C@H](O)[C@@H]3O)[C@@H]2O)C(=O)N[C@@H](Cc2ccc(O)c(I)c2)C(=O)N[C@H](Cc2c[nH]c3ccccc23)C(=O)N[C@@H](CCCCN)C(=O)N[C@@H]([C@@H](C)O)C(=O)N1

IC50 [2]: > 10000 nM
IC50 [5]: > 1000 nM
Compound: C[C@@H](O)[C@H](NC(=O)[C@@H]1CSSC[C@H](NC(=O)[C@@H](Cc2ccccc2)NC(=O)CN2CCN(CC(=O)O)CCN(CC(=O)O)CCN(CC(=O)O)CC2)C(=O)N[C@@H](Cc2ccc(O)cc2)C(=O)N[C@H](Cc2c[nH]c3ccccc23)C(=O)N[C@@H](CCCCN)C(=O)N[C@@H]([C@@H](C)O)C(=O)N1)C(=O)O

ID/g [1, 6]: 21.2%
Compound: C[C@@H](O)[C@H](NC(=O)[C@@H]1CSSC[C@H](NC(=O)[C@H](N)Cc2ccccc2)C(=O)N[C@@H](Cc2ccc(O)c(I)c2)C(=O)N[C@H](Cc2c[nH]c3ccccc23)C(=O)N[C@@H](CCCCN)C(=O)N[C@@H]([C@@H](C)O)C(=O)N1)C(=O)O

The next lines start with the compound.

Compound: C[C@@H](O)[C@H](CO)NC(=O)[C@@H]1CSSC[C@H](NC(=O)[C@H](Cc2ccccc2)NC[C@]2(O)OC[C@H](O)[C@@H](O)[C@@H]2O)C(=O)N[C@@H](Cc2ccc(O)c(I)c2)C(=O)N[C@H](Cc2c[nH]c3ccccc23)C(=O)N[C@@H](CCCCN)C(=O)N[C@@H]([C@@H](C)O)C(=O)N1
ID/g [1, 6]: 8.7%

Compound: C[C@@H](O)[C@H](CO)NC(=O)[C@@H]1CSSC[C@H](NC(=O)[C@@H](N)Cc2ccccc2)C(=O)N[C@@H](Cc2ccc(O)c(I)c2)C(=O)N[C@H](Cc2c[nH]c3ccccc23)C(=O)N[C@@H](CCCCN)C(=O)N[C@@H]([C@@H](C)O)C(=O)N1
ID/g ([1]; tested as the 125I-labelled form): 5.5%

Compound: EDOTREOTIDE YTTRIUM
IC50 ([2]; cho-k1): > 10000 nM
IC50 [3]: > 10000 nM

Compound: C[C@@H](O)[C@H](NC(=O)[C@@H]1CSSC[C@H](NC(=O)[C@H](Cc2ccccc2)NC[C@]2(O)OC[C@H](O)[C@@H](O[C@@H]3O[C@@H](CO)[C@@H](O[C@@H]4O[C@@H](CO)[C@@H](O)[C@H](O)[C@@H]4O)[C@H](O)[C@@H]3O)[C@@H]2O)C(=O)N[C@@H](Cc2ccc(O)c(I)c2)C(=O)N[C@H](Cc2c[nH]c3ccccc23)C(=O)N[C@@H](CCCCN)C(=O)N[C@@H]([C@@H](C)O)C(=O)N1)C(=O)O
ID/g [1, 6]: 25.1%
